MC4R antag cAMP = MC4R antagonists of cAMP signaling, primary screen, cell-based, TR-FRET, antagonist arm of biased-ligand search. Melanocortin receptor 4 (Homo sapiens), P32245. MC4R-expressing cells, MTII-stimulated cAMP, LANCE TR-FRET. inhibition, % at 6.5 µM. 0.48% of 360,000 active;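 active = inhibition above its plate's cutoff, the mean of tested wells on that plate plus 3 SD, cut at about 29% in these data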;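 also: 0% = Melanotan II alone and 100% = Melanotan II plus saturating MCL0020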
Target sequence (P32245 whole entry, looked up): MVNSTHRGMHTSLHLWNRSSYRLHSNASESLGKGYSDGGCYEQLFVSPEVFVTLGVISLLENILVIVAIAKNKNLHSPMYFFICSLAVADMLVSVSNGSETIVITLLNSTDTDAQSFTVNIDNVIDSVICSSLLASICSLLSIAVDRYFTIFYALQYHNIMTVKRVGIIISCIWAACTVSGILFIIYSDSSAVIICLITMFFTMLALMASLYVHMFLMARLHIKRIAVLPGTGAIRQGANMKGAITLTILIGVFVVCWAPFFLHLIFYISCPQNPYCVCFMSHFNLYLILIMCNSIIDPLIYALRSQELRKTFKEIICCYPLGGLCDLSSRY
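Test system: U2OS cells stably expressing human melanocortin 4 receptor (MC4R); also added: Melanotan II challenge; compound: 6.5 µM single dose; timing: 30-min compound preincubation, 1-h Melanotan II challenge, 1-h detection, room temperature; signal: Eu-cAMP/anti-cAMP TR-FRET, emission 671 nm; repeats: one well per compound, no replicates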
Rev-erbA mod = modulators of Rev-erb alpha DNA binding, primary screen, biochemical, FITC-DNA, fluorescence polarization, uHTS; Rev-erbα–FITC-DNA binding, 90 min; 0.79% of 370,000 active; activity, % at 10 µM;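 active = activity above about 14%, limit read from the data; passing the limit was not always enough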;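 also: 0% = DMSO wells with 35 nM protein and 100% = DMSO wells with 750 nM protein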
NR2E3 ag-1 = inhibitors of NR2E3-RetCOR corepressor binding, primary screen, NR2E3 agonist project, biochemical, TR-FRET, GST-NR2E3, biotin-RetCOR. Photoreceptor-specific nuclear receptor (Homo sapiens), Q9Y5X4. 1536-well. inhibition of corepressor binding, % at 4.78 µM. 0.12% of 320,000 active. AID 2300, 2010;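 active = percent inhibition above the cutoff of mean plus 3 SD of all tested compounds, set per screening campaign, cut at about 20% in these data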;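 also: 0% = DMSO wells and 100% = biotin wells as full block of FRET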
Target sequence (Q9Y5X4 whole entry, looked up): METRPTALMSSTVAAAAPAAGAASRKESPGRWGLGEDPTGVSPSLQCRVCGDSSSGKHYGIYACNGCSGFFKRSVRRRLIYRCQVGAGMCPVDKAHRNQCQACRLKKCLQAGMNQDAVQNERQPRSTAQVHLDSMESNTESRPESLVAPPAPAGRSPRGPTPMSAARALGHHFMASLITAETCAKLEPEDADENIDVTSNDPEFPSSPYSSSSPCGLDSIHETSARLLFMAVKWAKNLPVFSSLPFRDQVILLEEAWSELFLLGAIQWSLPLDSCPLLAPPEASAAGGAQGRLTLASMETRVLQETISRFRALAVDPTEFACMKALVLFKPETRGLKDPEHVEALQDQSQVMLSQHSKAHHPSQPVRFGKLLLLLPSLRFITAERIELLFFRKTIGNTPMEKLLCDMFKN
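System: GST-tagged NR2E3 plus biotinylated RetCOR corepressor; Amount: 1.35 nM GST-tagged NR2E3 final; Dosing: single nominal compound dose of 4.8 µM; Schedule: 5 h incubation at 4 °C; Technique: TR-FRET with europium anti-GST and streptavidin-D2, 340 nm excitation; Controls: biotin wells as high control, 0.6% DMSO wells as low control.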
PG9 Ab binder = binders of HIV-1 gp120 antibody PG9, primary screen, biochemical, TR-FRET; TR-FRET gp120-PG9 antibody binding; inhibition, % at 6.7 µM; 0.43% of 360,000 active; AID 624416, 2012; in the data active = inhibition above about 8.5%
MC4R barr agon = MC4R agonists recruiting beta-arrestin, primary screen, cell-based, luminescence, agonist arm of biased-ligand search; Melanocortin receptor 4 (Homo sapiens), P32245; U2OS MC4R beta-arrestin complementation; percent of melanotan II response, DMSO zero; activation, % at 8.9 µM; 0.98% of 360,000 active;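 active = activation above a per-plate cutoff, the mean activation of sample wells on that plate plus 3 SD, cut at about 8% in these data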
NR2E3 ag-2 = NR2E3 agonists in two-hybrid cells, primary screen, cell-based, luminescence, CHO-S, Gal4-NCOR/VP16-NR2E3; AID 602229, 2012; Photoreceptor-specific nuclear receptor (Homo sapiens), Q9Y5X4; inhibition of corepressor binding, % at 3.98 µM; luciferase; 0.35% of 360,000 active;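 active = inhibition above the mean of all tested compounds plus 3 SD, cut at about 70% in these data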;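 also: 0% = DMSO with NR2E3 transfected cells and 100% = cells lacking NR2E3 construct; higher means lower luciferase signal from less NR2E3 corepressor binding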
MC4R barr ag = MC4R beta-arrestin agonists, retest, confirmation, cell-based, luminescence, U2OS; U2OS MC4R beta-arrestin recruitment; scaled DMSO 0%, Melanotan II 100%; 31% of 2,400 active; shares compounds with MC4R barr agon; activation, % at 8.9 µM;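 active = mean activation across replicates above the hit cutoff set in the earlier primary screen, cut at about 8% in these data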
MOR DOR agonist = agonists of MOR-DOR heterodimerization, counter-screen for MC4R biased agonist project, cell-based, luminescence | U2OS PathHunter beta-arrestin, beta-gal luminescence; percent of deltorphin B response, DMSO zero | shares compounds with MC4R barr agon | 5.8% of 2,400 active | activation, % at 9.2 µM;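 active = mean activation across replicates exceeds the hit threshold derived in the earlier primary screen, cut at about 18% in these data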;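 also: 100% = deltorphin B at 0.9 µM final and 0% = DMSO alone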
Numbers without * were called inactive; nt = not tested or not shown; ! = not active in a repeat. Hits are enriched below; roughly 2.7% of the tested compounds scored in any of these assays.

SMILES	MC4R antag cAMP	Rev-erbA mod	NR2E3 ag-1	PG9 Ab binder	MC4R barr agon	NR2E3 ag-2	MC4R barr ag	MOR DOR agonist
Cc1ccc(C)c(OCc2ccc(C(=O)NN)o2)c1	5.1	1.0	2.2	-0.5	14.5*	-18.8	-2.7	1.6
Cc1ccc(S(=O)(=O)N(CC(=O)NCCSc2ccccn2)c2ccccc2F)cc1	-7.7	-0.2	0.9	0.8	2.4	8.6	nt	nt
Cc1cc(N2CCC(C(=O)N3CCN(c4cccc(C)c4C)CC3)CC2)n2ncnc2n1	8.7	-3.7	0.4	1.1	0.5	5.7	nt	nt
Cc1cc(C(C)(C)C)cc(C)c1Cn1c2[n+](c3ccc(C(F)(F)F)cc31)CCCCC2	2.5	-0.4	3.5	-2.4	16.7*	-9.0	15.0*	7.2
COCCn1c(SCC(=O)Nc2ccc(NC(=O)c3ccco3)c(OC)c2)nc2ccccc2c1=O	-4.4	-3.6	1.0	2.1	26.6*	-5.0	7.5	15.8
CCN(CC)S(=O)(=O)c1ccc(C(=O)Nc2nnc(CSC)o2)cc1	0.8	1.3	1.4	1.5	0.2	-1.4	nt	nt
CC(=O)Nc1cc2c(cc1[N+](=O)[O-])OCCO2	1.0	2.6	2.6	-1.5	-0.2	12.7	nt	nt
C=CCOC(=O)C1=C(C)NC(SCC(=O)Nc2nccs2)=C(C#N)C1c1cccs1 (centres undefined)	3.8	3.3	3.1	-0.8	1.7	-69.0	nt	nt
CCC(C)c1ccc2oc(-c3ccc(NC(=O)Cn4cnc5c(=O)n(C)c(=O)n(C)c54)cc3)nc2c1 (centres undefined)	23.8	-6.6	2.5	-0.3	14.1*	-69.8	8.6*	nt
COc1ccc(CN(C)C(=O)c2cc(S(=O)(=O)Nc3ccccc3F)ccc2C)c(OC)c1	11.3	-0.2	6.7	0.3	11.8*	-14.0	0.8	2.5
O=C(Nc1ccc2c(c1)OCO2)c1cc(-c2ccc(O)cc2)on1	-5.3	-2.7	-8.1	1.3	10.5*	-47.0	3.7	6.9
COc1cc(NC(=O)c2ccc3c(c2)OCO3)c2ncccc2c1	8.0	4.5	1.0	-0.5	10.5*	-47.4	1.9	1.4
Cc1cccc2cc(C#N)c(NCc3ccccc3)nc12	-7.9	-0.8	8.4	0.6	-0.2	-32.3	nt	nt
CCN1CCN(c2cc(-c3ccccc3)nc3cc(-c4cccc(F)c4)nn23)CC1	14.4	-4.6	1.6	0.0	12.3*	15.0	2.4	13.7
CSc1nc2nc(C)c(C/C=C/c3ccccc3)c(=O)n2[nH]1	27.5	6.8	1.8	1.5	-0.9	-31.8	nt	nt
COc1ccc(-n2c(=O)[nH]c3cc(C(=O)NCCc4ccccc4)ccc3c2=O)cc1OC	0.3	2.5	-5.3	-1.0	1.9	-8.2	nt	nt
COc1ccc(-c2sc3ccccc3c2-c2ccc(OCCN(C)C)cc2)cc1	28.2	1.3	nt	-1.3	21.1*	20.9	45.1*	15.3
COc1ccc(-c2noc(-c3ccc(Br)o3)n2)cc1OC	13.2	-0.5	-1.2	-0.2	-1.9	-21.2	nt	nt
Cc1cccc(OCc2nnc(SCC(=O)Nc3sc(C)c(C)c3C#N)n2C)c1	-1.6	-5.3	5.3	1.7	16.6*	-17.7	1.9	5.8
COc1ccccc1NC(=S)NC(=O)c1ccc(Cn2cc(Br)cn2)cc1	-24.1	-4.8	0.8	-0.3	23.7*	5.1	12.1*	11.7
COc1ccc(NC(=O)CN(C)C(=O)/C=C/c2ccc(S(=O)(=O)N3CCCCCC3)cc2)cc1	-0.3	-0.4	-2.9	0.5	30.1*	8.9	10.9*	2.0
O=C(C[C@H]1C(=O)N(c2ccccc2)C[C@@H]1Cc1ccccc1)Nc1ccc(Br)cc1	9.8	1.8	nt	-1.5	13.8*	-32.8	1.3	4.2
C/C(=N\Nc1nc2ccccc2[nH]1)c1ccc2c(c1)OCCO2	4.6	4.4	-3.2	-5.4	9.8*	-84.5	6.4	5.1
O=C(c1cc2ccccc2o1)N1CCN(CCOc2ccccc2)CC1	-3.5	6.2	nt	-2.9	-2.5	10.3	nt	nt
Cc1c(C(=O)O)cnc2cc(-c3ccc(Cl)cc3)nn12	1.5	-6.8	1.8	-0.4	-0.2	-83.0	nt	nt
SMILES	MC4R antag cAMP	Rev-erbA mod	NR2E3 ag-1	PG9 Ab binder	MC4R barr agon	NR2E3 ag-2	MC4R barr ag	MOR DOR agonist
Cc1ccc(N2C(=O)/C(=C/c3cccnc3)SC2=S)cc1	2.6	5.0	3.5	0.2	15.4*	-6.7	8.1	4.2
C#CCN(C[C@@H]1[C@@H](OC(=O)NCC2CCCCC2)[C@@H](OC(=O)NCC2CCCCC2)CN(C(=O)OC(C)C)N1C(=O)OC(C)C)S(=O)(=O)c1ccc(C)cc1	7.3	-5.5	nt	0.2	0.0	18.2	nt	nt
CC(C)=CC(=O)OCC(=O)Nc1ccc(SC(F)F)cc1	11.1	0.3	0.2	0.1	-2.1	-31.6	nt	nt
CCCc1ccc(OCC(O)CN2CCN(c3ccccc3)CC2)cc1 (centres undefined)	4.8	8.1	2.3	1.1	3.8	-5.0	nt	nt
CSc1ccc(/C=C(/Sc2nnc(-c3ccccc3)o2)C(=O)O)cc1	15.0	-3.8	-0.6	-1.4	22.0*	3.2	1.4	3.5
COc1cccc(CN(C)C(=O)c2ccc(S(=O)(=O)Nc3ccccc3F)cc2)c1OC	4.3	-0.1	nt	1.5	-1.1	4.5	nt	nt
Nc1c(C(=O)NCc2ccccc2)c2nc3ccccc3nc2n1-c1ccc2c(c1)OCO2	8.0	-10.3	1.2	-2.4	-1.6	3.3	nt	nt
COc1cccc2cc(C(=O)c3ccc([N+](=O)[O-])cc3)oc12	4.9	-8.0	1.1	-1.5	19.9*	-37.0	0.5	6.0
CCc1nc(NCC2CC2)c2nnn(Cc3ccccc3)c2n1	-1.0	-3.1	nt	5.7	12.1*	6.0	3.5	9.8
CC(/C=N/NC(=O)c1ccc(Br)cc1)=C\c1ccccc1	0.6	-12.4	-0.8	-2.4	28.1*	-22.8	0.9	8.0
O=C(Nc1nc(-c2ccc([N+](=O)[O-])cc2)cs1)c1c(F)cccc1F	15.3	9.0	2.4	1.0	23.8*	-2.2	0.8	4.4

Compound activity (PubChem)
